Data set [1] is described as follows: Half life in total cell extract of nucleoside analogue-resistant mouse L1210 10K cells by HPLC analysis in presence of snake venom phosphodiesterase. In kind it is ADME, cell-based.
The nature of data set [2]: Half life in total cell extract of deoxynucleoside analogue-sensitive mouse L1210 cells by HPLC analysis in presence of snake venom phosphodiesterase. In kind it is ADME, cell-based.
Data set [3] deals with MCF7. Kind of data set: Cytotoxicity against deoxynucleoside analogue-resistant human MCF7 1K cells overexpressing ribonucleotide reductase after 3 days by MTT assay. The note with it: MCF7, 72 h. Type of data set: functional, cell-based. Summed up:
(§1)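 Adherent lines (Messa in RPMI, MCF7 in DMEM, each with 10% FBS, L-glutamine and penicillin/streptomycin) seeded at 3000 cells/well and left 24 h at 37 °C before drugs were added over a concentration range. After 3 days at 37 °C, MTT (100 µg) was added for 2 h and the formazan dissolved in isopropanol/HCl/water for optical density.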

A short description of data set [4]: Cytotoxicity against deoxynucleoside analogue-sensitive human MESSA cells after 3 days by MTT assay. In kind it is functional, cell-based. To be noted: MES-SA, 72 h. A digest of the protocol: as §1
The subject of data set [5] is L1210. Kind of data set: Cytotoxicity against deoxynucleoside analogue-sensitive mouse L1210 cells after 3 days by MTT assay. Type of data set: functional, cell-based. The note with it: L1210, 72 h. A digest of the protocol:
(§2)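 Suspension lines (CCRF-CEM, L1210) grown in RPMI with 10% FBS, L-glutamine and penicillin/streptomycin, added at 10,000 cells/well directly to media holding graded drug concentrations. After 3 days at 37 °C, MTT (100 µg) was added for 2 h and the formazan dissolved in isopropanol/HCl/water for optical density.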

Data set [6] can be described thus: Cytotoxicity against nucleoside transporter deficient and deoxynucleoside analogue-resistant human CEM/ARAC8C cells after 3 days by MTT assay. Type of data set: functional, cell-based. To be noted: 72 h.
In data set [7] the test system is CCRF-CEM. The data set is described as follows: Cytotoxicity against deoxynucleoside analogue-sensitive human CCRF-CEM cells after 3 days by MTT assay. In kind it is functional, cell-based. To be noted: 72 h. A digest of the protocol: as §2
Data set [8] deals with L1210. Kind of data set: Resistance ratio of IC50 for deoxynucleoside analogue-resistant mouse L1210 10K cells to IC50 for deoxynucleoside analogue-sensitive mouse L1210 cells. Type of data set: functional. A digest of the protocol:
(§3)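 RR is the 3-day MTT IC50 in the resistant line divided by the IC50 in its sensitive parental line. Significance between IC50s and RRs was tested by Student's t-test.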

In data set [9] the test system is CCRF-CEM. Kind of data set: Resistance ratio of IC50 for deoxynucleoside analogue-resistant human CEM/ARAC8C cells to IC50 for deoxynucleoside analogue-sensitive human CCRF-CEM cells. In kind it is functional. Summed up: as §3
In data set [10] the test system is MCF7. Kind of data set: Cytotoxicity against deoxynucleoside analogue-sensitive human MCF7 cells after 3 days by MTT assay. Type of data set: functional, cell-based. The note with it: MCF7, 72 h. Summed up:
as §1

The subject of data set [11] is L1210. Kind of data set: Cytotoxicity against deoxycytidine kinase deficient and nucleoside analogue-resistant mouse L1210 10K cells after 3 days by MTT assay. Type of data set: functional, cell-based. To be noted: L1210, 72 h. A digest of the protocol:
as §2

Data set [12] is described as follows: Cytotoxicity against deoxycytidine kinase deficient and deoxynucleoside analogue-resistant human MESSA 10K cells after 3 days by MTT assay. Type of data set: functional, cell-based. To be noted: 72 h. A digest of the protocol: as §1

For `Cc1cn([C@@H]2O[C@H](COP(=O)([O-])Oc3ccccc3)[C@@H](N=[N+]=[N-])[C@@H]2O)c(=O)[nH]c1=O.[Na+]`, the half-life in [1] and in [2] was 53 min throughout.
Regarding `Cc1cn([C@H]2C[C@H](O)[C@@H](COP(=O)(O)Oc3ccc([N+](=O)[O-])cc3)O2)c(=O)[nH]c1=O`, the half-life in data set [1] and in [2] was 43 min throughout.
Turning to `Nc1ccn([C@@H]2O[C@H](COP(=O)([O-])Oc3ccccc3)[C@@H](O)[C@@H]2O)c(=O)n1.[Na+]`, the half-life in [1] and in data set [2] was 276 min each time.
As to `Nc1ccn([C@@H]2O[C@H](CO)[C@@H](O)[C@@H]2O)c(=O)n1` [CYTARABINE], the IC50 with MCF7 [3] was determined as 0.04 µM; in data set [4] it was 1.7 µM; with L1210 [5], 0.0004 µM; in data set [6], 100 µM; in the data set on CCRF-CEM [7], 0.001 µM; with MCF7 [10] it was 0.004 µM. The 50% inhibitory concentration (IC50) was determined as 103 µM with L1210 [11] and 6330 µM in data set [12]. Also, the “Ratio IC50” value with L1210 [8] is recorded as 257500; in the data set on CCRF-CEM [9], 100000.
